Values after ≈ are worked out from the molar mass of the structure shown. Active and inactive are the calls of the source. The calls are words filed in the database; no cut-off is given here.
Columns and labels:
[1] = system: Candida albicans; assay: Antifungal activity against multidrug-resistant Candida albicans after 24 hrs by serial dilution method; format: functional
Outline: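 Broth serial dilution in 96-well plates per NCCLS recommendations; RPMI 1640 buffered with 0.165 M MOPS as medium. Compounds dissolved in DMSO, serially diluted in growth medium. Strains from ATCC or clinical isolates. Yeasts incubated at 35 °C, read at 24 h for Candida. MIC = lowest concentration giving turbidity at or below 80% inhibition versus growth control.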

[2] = system: Candida tropicalis; assay: Antifungal activity against Candida tropicalis after 24 hrs by serial dilution method; format: functional
Outline: (§1)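 NCCLS broth microdilution in RPMI 1640 buffered with 0.165 M MOPS, with strains from ATCC or clinical isolates. Compounds were dissolved in DMSO and serially diluted in medium. Yeasts were incubated at 35 °C and read at 24 h for Candida or 72 h for C. neoformans. MIC was the lowest concentration giving ≥80% turbidity inhibition versus the growth control.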

[3] = system: Candida albicans; assay: Antifungal activity against Candida albicans after 24 hrs by serial dilution method; format: functional; outline: as §1
[4] = system: Cryptococcus neoformans; assay: Antifungal activity against Cryptococcus neoformans after 72 hrs by serial dilution method; format: functional; outline: as §1
[5] = system: Trichophyton rubrum; assay: Antifungal activity against Trichophyton rubrum after 7 days by serial dilution method; format: functional; details: 168 h
Outline: (§2)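 Dermatophytes (ATCC or clinical isolates) were tested by NCCLS serial dilution in RPMI 1640 with 0.165 M MOPS, incubated at 28 °C and read at 7 days. Compounds were taken up in DMSO and diluted in medium. MIC was the lowest concentration reducing turbidity by at least 80% relative to the drug-free growth control.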

[6] = system: Aspergillus fumigatus; assay: Antifungal activity against Aspergillus fumigatus after 7 days by serial dilution method; format: functional; details: 168 h
Outline: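 Filamentous fungus (ATCC or clinical isolate) was tested by NCCLS microdilution in MOPS-buffered (0.165 M) RPMI 1640. Compounds were dissolved in DMSO and serially diluted in medium, and growth was scored at 7 days. MIC was the lowest concentration producing ≥80% inhibition of turbidity compared with the untreated control.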

[7] = system: Nannizzia gypsea; assay: Antifungal activity against Microsporum gypseum after 7 days by serial dilution method; format: functional; details: 168 h; outline: as §2
[8] = system: Candida parapsilosis; assay: Antifungal activity against Candida parapsilosis after 24 hrs by serial dilution method; format: functional, organism-based; outline: as §1

| Compound | MIC80 [1] [µg/mL] | MIC80 [2] [µg/mL] | MIC80 [3] [µg/mL] | MIC80 [4] [µg/mL] | MIC80 [5] [µg/mL] | MIC80 [6] [µg/mL] | MIC80 [7] [µg/mL] | Activity [8] |
| --- | --- | --- | --- | --- | --- | --- | --- | --- |
| OC(CN1CCN(CCCOc2ccccc2)CC1)(Cn1cncn1)c1ccc(F)cc1F (racemic) | 64 (≈ 140 µM) | 0.0625 (≈ 0.137 µM) | 0.0156 (≈ 0.0341 µM) | 1 (≈ 2.19 µM) | 0.25 (≈ 0.546 µM) | 32 (≈ 69.9 µM) | 4 (≈ 8.74 µM) | Active |
| Nc1ccccc1OCCCN1CCN(CC(O)(Cn2cncn2)c2ccc(F)cc2F)CC1 (racemic) | 0.5 (≈ 1.06 µM) | 0.25 (≈ 0.529 µM) | 0.25 (≈ 0.529 µM) | 4 (≈ 8.46 µM) | 1 (≈ 2.12 µM) | 64 (≈ 135 µM) | 16 (≈ 33.9 µM) | Active |
| OC(CN1CCN(CCCOc2cccc(Br)c2)CC1)(Cn1cncn1)c1ccc(F)cc1F (racemic) | 16 (≈ 29.8 µM) | 0.0156 (≈ 0.0291 µM) | 0.0156 (≈ 0.0291 µM) | 0.25 (≈ 0.466 µM) | 0.0625 (≈ 0.117 µM) | 4 (≈ 7.46 µM) | 0.25 (≈ 0.466 µM) | Active |
| O=[N+]([O-])c1cccc(OCCCN2CCN(CC(O)(Cn3cncn3)c3ccc(F)cc3F)CC2)c1 (racemic) | 0.25 (≈ 0.497 µM) | 0.0156 (≈ 0.031 µM) | 0.0625 (≈ 0.124 µM) | 0.25 (≈ 0.497 µM) | 0.0625 (≈ 0.124 µM) | 32 (≈ 63.7 µM) | 0.25 (≈ 0.497 µM) | Active |
| OC(CN1CCN(CCCCCOc2ccccc2)CC1)(Cn1cncn1)c1ccc(F)cc1F (racemic) | 4 (≈ 8.24 µM) | 0.0625 (≈ 0.129 µM) | 0.0625 (≈ 0.129 µM) | 1 (≈ 2.06 µM) | 0.25 (≈ 0.515 µM) | 32 (≈ 65.9 µM) | 4 (≈ 8.24 µM) | Active |
| CC(C)(C)c1ccc(OCCCN2CCN(CC(O)(Cn3cncn3)c3ccc(F)cc3F)CC2)cc1 (racemic) | 0.125 (≈ 0.243 µM) | 0.0156 (≈ 0.0304 µM) | 0.0156 (≈ 0.0304 µM) | 0.0625 (≈ 0.122 µM) | 0.0156 (≈ 0.0304 µM) | 2 (≈ 3.89 µM) | 0.0625 (≈ 0.122 µM) | Active |
| Nc1ccc(OCCCN2CCN(CC(O)(Cn3cncn3)c3ccc(F)cc3F)CC2)cc1 (racemic) | 0.25 (≈ 0.529 µM) | 1 (≈ 2.12 µM) | 0.25 (≈ 0.529 µM) | 4 (≈ 8.46 µM) | 4 (≈ 8.46 µM) | 64 (≈ 135 µM) | 16 (≈ 33.9 µM) | Active |
| O=C(Nc1ccc(OCCCN2CCN(CC(O)(Cn3cncn3)c3ccc(F)cc3F)CC2)cc1)c1ccccc1 (racemic) | 0.5 (≈ 0.867 µM) | 1 (≈ 1.73 µM) | 0.25 (≈ 0.434 µM) | 16 (≈ 27.7 µM) | 16 (≈ 27.7 µM) | > 64 | 64 (≈ 111 µM) | Active |
| OC(CN1CCN(CCCOc2ccc(Br)cc2)CC1)(Cn1cncn1)c1ccc(F)cc1F (racemic) | 0.25 (≈ 0.466 µM) | 0.0156 (≈ 0.0291 µM) | 0.0156 (≈ 0.0291 µM) | 0.25 (≈ 0.466 µM) | 0.0625 (≈ 0.117 µM) | 1 (≈ 1.86 µM) | 0.25 (≈ 0.466 µM) | Active |
| O=[N+]([O-])c1ccc(OCCCN2CCN(CC(O)(Cn3cncn3)c3ccc(F)cc3F)CC2)cc1 (racemic) | 0.125 (≈ 0.249 µM) | 0.0625 (≈ 0.124 µM) | 0.0625 (≈ 0.124 µM) | 0.25 (≈ 0.497 µM) | 0.0625 (≈ 0.124 µM) | 32 (≈ 63.7 µM) | 1 (≈ 1.99 µM) | Active |
| OC(CN1CCN(CCCOc2ccccc2Cl)CC1)(Cn1cncn1)c1ccc(F)cc1F (racemic) | 16 (≈ 32.5 µM) | 0.0625 (≈ 0.127 µM) | 0.0625 (≈ 0.127 µM) | 1 (≈ 2.03 µM) | 0.25 (≈ 0.508 µM) | 32 (≈ 65 µM) | 1 (≈ 2.03 µM) | Active |
| OC(CN1CCN(CCCOc2ccc(OCc3ccccc3)cc2)CC1)(Cn1cncn1)c1ccc(F)cc1F (racemic) | 32 (≈ 56.8 µM) | 0.0625 (≈ 0.111 µM) | 0.0625 (≈ 0.111 µM) | 0.25 (≈ 0.444 µM) | 0.0625 (≈ 0.111 µM) | 2 (≈ 3.55 µM) | 0.0625 (≈ 0.111 µM) | Active |
| Nc1cccc(OCCCN2CCN(CC(O)(Cn3cncn3)c3ccc(F)cc3F)CC2)c1 (racemic) | 0.25 (≈ 0.529 µM) | 1 (≈ 2.12 µM) | 1 (≈ 2.12 µM) | 16 (≈ 33.9 µM) | 4 (≈ 8.46 µM) | > 64 | 64 (≈ 135 µM) | Active |
| Cc1cccc(OCCCN2CCN(CC(O)(Cn3cncn3)c3ccc(F)cc3F)CC2)c1 (racemic) | 0.125 (≈ 0.265 µM) | 0.0625 (≈ 0.133 µM) | 0.0156 (≈ 0.0331 µM) | 1 (≈ 2.12 µM) | 0.25 (≈ 0.53 µM) | 16 (≈ 33.9 µM) | 1 (≈ 2.12 µM) | Active |
| O=[N+]([O-])c1ccccc1OCCCN1CCN(CC(O)(Cn2cncn2)c2ccc(F)cc2F)CC1 (racemic) | 2 (≈ 3.98 µM) | 0.25 (≈ 0.497 µM) | 0.25 (≈ 0.497 µM) | 4 (≈ 7.96 µM) | 1 (≈ 1.99 µM) | 64 (≈ 127 µM) | 4 (≈ 7.96 µM) | Active |
| OC(CN1CCN(CCCOc2ccc(Cl)cc2)CC1)(Cn1cncn1)c1ccc(F)cc1F (racemic) | 0.125 (≈ 0.254 µM) | 0.0156 (≈ 0.0317 µM) | 0.0156 (≈ 0.0317 µM) | 0.25 (≈ 0.508 µM) | 0.0156 (≈ 0.0317 µM) | 4 (≈ 8.13 µM) | 0.25 (≈ 0.508 µM) | Active |
| Cc1ccccc1OCCCN1CCN(CC(O)(Cn2cncn2)c2ccc(F)cc2F)CC1 (racemic) | 0.125 (≈ 0.265 µM) | 0.0625 (≈ 0.133 µM) | 0.0625 (≈ 0.133 µM) | 1 (≈ 2.12 µM) | 0.25 (≈ 0.53 µM) | 32 (≈ 67.9 µM) | 1 (≈ 2.12 µM) | Active |
| OC(CN1CCN(CCCOc2ccc(F)cc2)CC1)(Cn1cncn1)c1ccc(F)cc1F (racemic) | 32 (≈ 67.3 µM) | 0.0625 (≈ 0.131 µM) | 0.0156 (≈ 0.0328 µM) | 1 (≈ 2.1 µM) | 0.25 (≈ 0.526 µM) | 32 (≈ 67.3 µM) | 1 (≈ 2.1 µM) | Active |
| Cc1ccc(OCCCN2CCN(CC(O)(Cn3cncn3)c3ccc(F)cc3F)CC2)cc1 (racemic) | 0.12 (≈ 0.254 µM) | 0.0625 (≈ 0.133 µM) | 0.0156 (≈ 0.0331 µM) | 0.25 (≈ 0.53 µM) | 0.0625 (≈ 0.133 µM) | 8 (≈ 17 µM) | 0.25 (≈ 0.53 µM) | Active |
| CC(=O)Nc1ccc(OCCCN2CCN(CC(O)(Cn3cncn3)c3ccc(F)cc3F)CC2)cc1 (racemic) | 2 (≈ 3.89 µM) | 0.25 (≈ 0.486 µM) | 0.25 (≈ 0.486 µM) | 1 (≈ 1.94 µM) | 0.25 (≈ 0.486 µM) | > 64 | 4 (≈ 7.77 µM) | Active |
| OC(CN1CCN(CCCOc2ccccc2Br)CC1)(Cn1cncn1)c1ccc(F)cc1F (racemic) | 8 (≈ 14.9 µM) | 0.0156 (≈ 0.0291 µM) | 0.0625 (≈ 0.117 µM) | 1 (≈ 1.86 µM) | 0.25 (≈ 0.466 µM) | 16 (≈ 29.8 µM) | 1 (≈ 1.86 µM) | Active |
| OC(CN1CCN(CCCCOc2ccccc2)CC1)(Cn1cncn1)c1ccc(F)cc1F (racemic) | 32 (≈ 67.9 µM) | 0.25 (≈ 0.53 µM) | 0.25 (≈ 0.53 µM) | 1 (≈ 2.12 µM) | 1 (≈ 2.12 µM) | 8 (≈ 17 µM) | 4 (≈ 8.48 µM) | Active |
| OC(Cn1cncn1)(Cn1cncn1)c1ccc(F)cc1F [FLUCONAZOLE] | > 64 | 1 (≈ 3.27 µM) | 1 (≈ 3.27 µM) | 1 (≈ 3.27 µM) | 4 (≈ 13.1 µM) | > 64 | 16 (≈ 52.2 µM) | Active |
| CCC(C)n1ncn(-c2ccc(N3CCN(c4ccc(OCC5COC(Cn6cncn6)(c6ccc(Cl)cc6Cl)O5)cc4)CC3)cc2)c1=O (stereo not given) [ITRACONAZOLE] | > 64 | 0.125 (≈ 0.177 µM) | 0.125 (≈ 0.177 µM) | 0.125 (≈ 0.177 µM) | 0.125 (≈ 0.177 µM) | 2 (≈ 2.83 µM) | 0.25 (≈ 0.354 µM) | Active |
| C[C@@H](c1ncncc1F)[C@](O)(Cn1cncn1)c1ccc(F)cc1F [VORICONAZOLE] | > 64 | 0.0625 (≈ 0.179 µM) | 0.0625 (≈ 0.179 µM) | 0.0625 (≈ 0.179 µM) | 0.0625 (≈ 0.179 µM) | 0.5 (≈ 1.43 µM) | 0.0625 (≈ 0.179 µM) | Active |
